From PubChem BioAssay
Unmarked numbers belong to inactive results.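 Rule for the calls, unless noted: active = viability at or below 30% in both replicate assays; inconclusive = viability at or below 30% in just one of the two assays; inactive = the rest.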

Test: reduced viability of SK-BR-3 breast cancer cells – cell-based, 24 h, human, pilot screen (AID 572;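 active = viability at or below 10% of carrier control in both of two separate runs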;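 note: compound exposure lasted between 18 and 24 h rather than exactly 24 h; 100% = carrier-treated control wells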)
Conditions: SK-BR-3 viability, CellTiter-Glo luminescence, at 10 µM, hits give low values

Compound	viability [%]
Cn1nnc2c(sc3nc(N4CCOCC4)c4c(c32)CCCC4)c1=O	100
CCOc1cc(NC(=O)c2ccco2)c(OCC)cc1NC(=O)COc1ccccc1C	67
CCOc1ccc(OCC)c2sc(C)nc12	107
COC(=O)c1[nH]c2ccccc2c1NS(=O)(=O)c1ccc(OC)cc1OC	88.5
CC(NC(=O)c1ccco1)c1ccc2c(c1)OCCO2 (stereo not drawn)	116
CCC(C)NC(=O)CSC1=Nc2ccccc2C2=NC(CC(=O)NCc3ccccc3)C(=O)N12 (stereo not drawn)	96.5
Cc1nnc(N(C)C(=O)c2cccnc2)s1	110
COc1ccc(N2C(=O)C3CCCN3C2c2ccc(F)cc2)cc1Cl (stereo not drawn)	102
CCCn1c(SCC(=O)Nc2nnc(-c3ccccc3)s2)nnc1-c1ccccn1	98.5
CN(C1CCCCC1)S(=O)(=O)c1ccc(S(=O)(=O)N2CCCC2)cc1	84.5
O=C(CN1CCN(C2CCCCC2)CC1)Nc1ccccc1-c1ccccc1	90.5
COc1cccc(-n2nnc3c(=O)n(Cc4cccc(F)c4)cnc32)c1	96.5
Cc1ccc(-n2c(SCC3CCCCO3)nnc2-c2ccco2)cc1 (stereo not drawn)	89
Cc1ccc(-n2nnnc2SCC(=O)N2CCc3ccccc3C2)cc1	113
CCOC(=O)c1cccc(NC(=O)C2CCN(S(=O)(=O)c3cccs3)CC2)c1	75.5
CCn1c(CSc2ncccn2)nnc1SCC(=O)N1c2ccccc2CC1C (stereo not drawn)	96
Cc1cc(C(=O)Nc2sc3c(c2C#N)CCCCC3)cs1	91.5
CCN(CC)c1ccc2c(C)c(-c3ccc(N)cc3)c(=O)oc2c1	96.5
N#CC(C(=O)Nc1ccc(Cl)c(Cl)c1)=C1Nc2ccccc2N1	90.5
CCn1nnnc1SCC(=O)N1CCOCC1	116
CCN(CC(=O)NCc1cccs1)C(=O)c1cc(S(=O)(=O)N2CCOCC2)ccc1C	89.5
O=C(Nc1ccc2c(c1)OCO2)c1ccc(Br)c(S(=O)(=O)N2CCCC2)c1	98.5
COc1ccc(CNS(=O)(=O)c2ccc3oc(C(=O)O)c(C)c3c2)cc1	103

Test: HUVEC growth inhibition – cell-based, human, primary screen (AID 575);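 note: 100% = median of untreated cell wells with 0.1% DMSO on each plate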
Conditions: HUVEC proliferation, CellTiter-Glo luminescence, 72 h; at 10 µM; hits give low values
Summary of the method: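 System – primary HUVEC, no more than 12 passages · Medium – Low-serum (2% FBS) EBM, supplemented · Times – 72 h exposure, 37 °C, 5% CO2, 30 min RT equilibration · Measured by – luminescent ATP assay · Read-out – % viability relative to median vehicle-well signal on each plate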

Compound	viability [%]
Cc1ccc(-c2nc(N)n(C(=O)c3cccnc3)n2)cc1	95.1
COc1ccccc1N1CCN(C(=O)c2ccc3nc(-c4ccco4)c(-c4ccco4)nc3c2)CC1	48.5
Cc1ccc(OCC(=O)N2CCN(C(=O)CCC3CCCC3)CC2)cc1	94.6
O=c1c2[nH]c3cccc(Cl)c3c2ncn1CCN1CCCCC1	101
O=C(CS(=O)(=O)c1cn(Cc2ccc(Cl)cc2)c2ccccc12)N1CCOCC1	105
CCCC(=O)Nc1ccc(NC(=O)c2ccccc2OC)cn1	100
CC(C)CCNC(=O)C(c1ccco1)N(CC1CCCO1)C(=O)Cn1nnc2ccccc21 (stereo not drawn)	101
Cn1cnnc1Sc1nc2c(c(=O)n(C)c(=O)n2C)n1C	107
CC(CCc1ccccc1)NC(=O)c1ccc(Br)o1 (stereo not drawn)	88.5
O=C1CC(c2ccsc2)c2cc3c(cc2N1)OCCO3 (stereo not drawn)	67.6
Nc1nonc1-n1nnc(C(=O)c2ccccc2)c1-c1ccccc1	63.6
C#CC1(O)CC(C)N(C)C(C)C1 (stereo not drawn)	85.3
Cc1ccc(S(=O)(=O)CCC(=O)Nc2ccc3c(c2)OCO3)cc1	92.5
Cc1ccc(C)c2[nH]c(=O)c(CCNC(=O)c3ccc(Br)o3)cc12	72.8
O=c1c2ccccc2nc(SCc2cn3ccsc3n2)n1-c1ccc(F)cc1	64.6
Cn1c(SCC(=O)c2ccc(-c3ccccc3)cc2)nnc1-c1ccco1	93.7
O=C(NCCSCc1ccco1)Nc1cccc(Cl)c1	63.6
Cn1nnc2c(sc3nc(N4CCOCC4)c4c(c32)CCCC4)c1=O	90.9
CCOc1cc(NC(=O)c2ccco2)c(OCC)cc1NC(=O)COc1ccccc1C	60.9
CCOc1ccc(OCC)c2sc(C)nc12	102

Compound	viability [%]
COC(=O)c1[nH]c2ccccc2c1NS(=O)(=O)c1ccc(OC)cc1OC	96.8
CC(NC(=O)c1ccco1)c1ccc2c(c1)OCCO2 (stereo not drawn)	90.7
CCC(C)NC(=O)CSC1=Nc2ccccc2C2=NC(CC(=O)NCc3ccccc3)C(=O)N12 (stereo not drawn)	85.7
Cc1nnc(N(C)C(=O)c2cccnc2)s1	93.1
COc1ccc(N2C(=O)C3CCCN3C2c2ccc(F)cc2)cc1Cl (stereo not drawn)	84.2
CCCn1c(SCC(=O)Nc2nnc(-c3ccccc3)s2)nnc1-c1ccccn1	84.6
CN(C1CCCCC1)S(=O)(=O)c1ccc(S(=O)(=O)N2CCCC2)cc1	78.3
O=C(CN1CCN(C2CCCCC2)CC1)Nc1ccccc1-c1ccccc1	91.4
COc1cccc(-n2nnc3c(=O)n(Cc4cccc(F)c4)cnc32)c1	91.7
Cc1ccc(-n2c(SCC3CCCCO3)nnc2-c2ccco2)cc1 (stereo not drawn)	102
Cc1ccc(-n2nnnc2SCC(=O)N2CCc3ccccc3C2)cc1	99.9
CCOC(=O)c1cccc(NC(=O)C2CCN(S(=O)(=O)c3cccs3)CC2)c1	60.7
CCn1c(CSc2ncccn2)nnc1SCC(=O)N1c2ccccc2CC1C (stereo not drawn)	87.5
Cc1cc(C(=O)Nc2sc3c(c2C#N)CCCCC3)cs1	76.6
CCN(CC)c1ccc2c(C)c(-c3ccc(N)cc3)c(=O)oc2c1	60.4
N#CC(C(=O)Nc1ccc(Cl)c(Cl)c1)=C1Nc2ccccc2N1	36
CCn1nnnc1SCC(=O)N1CCOCC1	101
CCN(CC(=O)NCc1cccs1)C(=O)c1cc(S(=O)(=O)N2CCOCC2)ccc1C	98.8
O=C(Nc1ccc2c(c1)OCO2)c1ccc(Br)c(S(=O)(=O)N2CCCC2)c1	58
COc1ccc(CNS(=O)(=O)c2ccc3oc(C(=O)O)c(C)c3c2)cc1	111
